Measurements pooled from the literature.
Each line is one published result; the experiments were not run side by side.
RPS6KA1: Ribosomal protein S6 kinase alpha-1 (RPS6KA1, Homo sapiens, UniProt Q15418)
RPS6KA1 C-terminal kinase domain: Ribosomal protein S6 kinase alpha-1, C-terminal kinase domain (RPS6KA1, Homo sapiens, UniProt Q15418)

SMILES	target	test	conditions	quantity	value
CC(C)(C)c1cc(C=C(C#N)C#N)cc(Br)c1O	RPS6KA1	enzyme activity, inhibitor	0.5 µM	remaining activity	104%
C#Cc1n[nH]c2c(-c3cn([C@@H](C)c4ccccn4)c(=O)[nH]c3=O)cc(F)cc12	RPS6KA1	enzyme activity, inhibitor	0.1 µM	inhibition	7.4%
O=c1[nH]c2ccccc2n1C1CCN(Cc2ccc(-c3[nH]c4cc5ncnc5cc4nc3-c3ccccc3)cc2)CC1	RPS6KA1	cell-free assay	0.5 µM	remaining signal	101%
C#Cc1n[nH]c2c(-c3cn([C@@H](C)c4ccccc4)c(=O)[nH]c3=O)cc(F)cc12	RPS6KA1	enzyme activity, inhibitor	0.1 µM	inhibition	6.2%
Cn1cc(-c2cccc(N3CCc4c(sc5c4CC(C)(C)C5)C3=O)c2CO)cc(Nc2ccncn2)c1=O	RPS6KA1	enzyme activity, inhibitor	1 µM	inhibition	-1%
Cn1cncc1[C@@](O)(COc1ccc(C#N)cc1-c1ccc(OC(F)(F)F)cc1)c1ccc(C#N)cc1	RPS6KA1 C-terminal kinase domain	cell-free assay, competition with immobilised ligand	1 µM	remaining binding	100%
Cc1nn(C)cc1-c1nc2c(N3CCN(Cc4ccc(Cl)cc4)CC3)c(Cl)cnc2[nH]1	Ribosomal protein S6 kinase alpha-1, N-terminal kinase domain (RPS6KA1, Homo sapiens, UniProt Q15418)	binding, competition with immobilised ligand	1 µM	remaining binding	100%
N#CC1(c2ccccn2)CCN(Cc2cc(C(=O)O)c(=O)n3ccccc23)CC1	RPS6KA1 C-terminal kinase domain	cell-free assay, competition with immobilised ligand	1 µM	remaining binding	100%
Cn1cc(-c2cc(F)cc(N3CCn4c(cc5c4CCCC5)C3=O)c2CO)cc(Nc2ccc(N3CCN(C4COC4)CC3)cn2)c1=O	RPS6KA1	enzyme activity, inhibitor	0.1 µM	inhibition	0%
Nc1ncc(-c2nc(N3CCOCC3)nc(N3CCOCC3)n2)c(C(F)F)n1	RPS6KA1 C-terminal kinase domain	binding, competition with immobilised ligand	10 µM	remaining binding	88%
